ChEMBL document CHEMBL4706544, “Discovery of 2-oxy-2-phenylacetic acid substituted naphthalene sulfonamide derivatives as potent KEAP1-NRF2 protein-protein interaction inhibitors for inflammatory conditions” (Eur J Med Chem, 2020)
One block for each compound: values may come before it. Activity calls are given as the source filed them. The calls are words filed in the database; no cut-off is given here.

Legend:
[1] = molecular target: Keap1/Nrf2 (Homo sapiens, UniProt Q14145)
[2] = test system: Mus musculus; experiment: Antiinflammatory activity in LPS-induced C57BL/6 mouse model assessed as reduction in IFNgamma production at 10 mg/kg, ip treated for 3 days measured 24 hrs post last dose by ELISA; format: functional, organism-based; details: time 4.0 day
Method in brief: (§1)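 Female C57BL/6 mice (20 ± 2 g) got LPS 300 µg/kg IP, then 4 h later IP test compound (500 µL) daily for 3 days. Groups were saline control (n=3), LPS (n=8), LPS + 10 or 40 mg/kg (n=8 each) and LPS + dexamethasone 10 mg/kg IP (n=8). Sera were taken 24 h after the last dose, and IFN-γ, IL-1β, IL-6 and TNF-α were measured by ELISA kits.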

[3] = test system: Mus musculus; experiment: Antiinflammatory activity in LPS-induced C57BL/6 mouse model assessed as reduction in IL1beta production at 10 mg/kg, ip treated for 3 days measured 24 hrs post last dose by ELISA; format: functional, organism-based; details: time 4.0 day
Method in brief: as §1

[4] = test system: Mus musculus; experiment: Antiinflammatory activity in LPS-induced C57BL/6 mouse model assessed as reduction in IL6 production at 10 mg/kg, ip treated for 3 days measured 24 hrs post last dose by ELISA; format: functional, organism-based; details: time 4.0 day
Method in brief: as §1

[5] = test system: Mus musculus; experiment: Antiinflammatory activity in LPS-induced C57BL/6 mouse model assessed as reduction in TNFalpha production at 10 mg/kg, ip treated for 3 days measured 24 hrs post last dose by ELISA; format: functional, organism-based; details: time 4.0 day
Method in brief: as §1

[6] = test system: RAW264.7; experiment: Antioxidant activity in mouse RAW264.7 cells assessed as inhibition of LPS-induced ROS generation at 10 uM measured after 12 hrs by CH2DCF-DA staining based fluorescence microscopic analysis; format: functional, cell-based
Method in brief: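 RAW 264.7 cells were pretreated with LPS 1 µg/mL for 6 h, then given compound for 12 h. Cells were washed with PBS and stained with 10 µM c-H2DCF-DA for 20 min at 37 °C in the dark. ROS was imaged by live-cell fluorescence microscopy and quantified as mean fluorescence intensity. n = 3 independent observations, mean ± SEM.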

[7] = test system: RAW264.7; experiment: Antioxidant activity in LPS-induced mouse RAW264.7 cells assessed as restoration of SOD activity at 10 uM […]; format: functional, cell-based
[8] = test system: RAW264.7; experiment: Antioxidant activity in LPS-induced mouse RAW264.7 cells assessed as restoration of GSH-Px activity at 10 uM measured after 12 hrs; format: functional, cell-based
Method in brief: (§2)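 RAW 264.7 cells were pretreated with LPS 1 µg/mL for 6 h, then exposed to compound (1 or 10 µM) for a further 12 h. SOD activity (WST-8 kit), GSH-Px activity, MPO activity and the GSH/GSSG ratio were measured with commercial kits per the manufacturer's protocols. Data are mean ± SEM, n = 3 independent observations, one-way ANOVA.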

[9] = test system: RAW264.7; experiment: Antioxidant activity in LPS-induced mouse RAW264.7 cells assessed as restoration of GSH to GSSG ratio at 10 uM measured after 12 hrs; format: functional, cell-based
Method in brief: as §2

[10] = test system: RAW264.7; experiment: Antioxidant activity in mouse RAW264.7 cells assessed as reversal in LPS-induced increase of MPO activity measured after 12 hrs; format: functional, cell-based
Method in brief: as §2

[11] = Half life in CD-1 rat liver microsomes preincubated for 5 mins followed by NADPH addition and measured after 45 mins by LC-MS/MS analysis; format: ADME, Microsome; details: time 50 min
Method in brief: (§3)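 CD-1 male rat liver microsomes in PBS were shaken 10 min at 37 °C, then DMSO compound solution (0.1 mM) was added. Plates were preincubated 5 min at 37 °C before NADPH was added to start the reaction; the 0-min samples were quenched with acetonitrile first. Ice-cold acetonitrile stopped reactions at 5, 15, 30 and 45 min. Clozapine was the reference; supernatants were analysed by LC-MS/MS.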

[12] = Intrinsic clearance in CD-1 rat liver microsomes preincubated for 5 mins followed by NADPH addition and measured after 45 mins by LC-MS/MS analysis; format: ADME, Microsome; details: time 50 min
Method in brief: as §3

[13] = Hepatic clearance in CD-1 rat liver microsomes preincubated for 5 mins followed by NADPH addition and measured after 45 mins by LC-MS/MS analysis; format: ADME, Microsome
Method in brief: as §3

[14] = molecular target: T1, Cytochrome P450 1A2 (Homo sapiens, UniProt P05177); experiment: Inhibition of CYP1A2 in human liver microsomes preincubated for 10 mins followed by NADPH addition by LC-MS/MS analysis; format: ADME
T1 sequence (P05177 whole entry): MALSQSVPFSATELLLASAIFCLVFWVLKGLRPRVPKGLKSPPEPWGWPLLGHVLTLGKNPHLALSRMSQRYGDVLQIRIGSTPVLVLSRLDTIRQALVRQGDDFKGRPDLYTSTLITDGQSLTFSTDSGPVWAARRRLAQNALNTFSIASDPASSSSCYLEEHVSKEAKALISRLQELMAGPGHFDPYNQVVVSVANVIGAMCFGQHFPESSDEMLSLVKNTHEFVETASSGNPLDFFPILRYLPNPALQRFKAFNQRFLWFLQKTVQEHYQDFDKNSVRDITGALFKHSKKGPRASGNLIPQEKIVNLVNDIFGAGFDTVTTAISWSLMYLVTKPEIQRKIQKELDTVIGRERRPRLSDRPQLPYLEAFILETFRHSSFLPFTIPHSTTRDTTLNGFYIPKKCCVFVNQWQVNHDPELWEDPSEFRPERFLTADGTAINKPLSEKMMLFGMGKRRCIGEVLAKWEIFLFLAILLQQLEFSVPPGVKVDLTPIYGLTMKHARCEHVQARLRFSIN

[15] = molecular target: Cytochrome P450 2C9 (Homo sapiens, UniProt P11712); experiment: Inhibition of CYP2C9 in human liver microsomes preincubated for 10 mins followed by NADPH addition by LC-MS/MS analysis; format: ADME
[16] = molecular target: Cytochrome P450 2C19 (Homo sapiens, UniProt P33261); experiment: Inhibition of CYP2C19 in human liver microsomes preincubated for 10 mins followed by NADPH addition by LC-MS/MS analysis; format: ADME
[17] = molecular target: Cytochrome P450 2D6 (Homo sapiens, UniProt P10635); experiment: Inhibition of CYP2D6 in human liver microsomes preincubated for 10 mins followed by NADPH addition by LC-MS/MS analysis; format: ADME
[18] = molecular target: Cytochrome P450 3A4 (Homo sapiens, UniProt P08684); experiment: Inhibition of CYP3A4 in human liver microsomes preincubated for 10 mins followed by NADPH addition by LC-MS/MS analysis; format: ADME
[19] = AUC (0 to t) in Sprague-Dawley rat at 1 mg/kg, iv by LC-MS/MS analysis; format: ADME, organism-based; details: in vivo
[20] = AUC (0 to infinity) in Sprague-Dawley rat at 1 mg/kg, iv by LC-MS/MS analysis; format: ADME, organism-based; set-up: dose 1 mg/kg, route intravenous, time infinity; details: in vivo
[21] = Half life in Sprague-Dawley rat at 1 mg/kg, iv by LC-MS/MS analysis; format: ADME, organism-based; details: in vivo
Method in brief: (§4)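 Six male SD rats (180–220 g) received 1 mg/kg IV in normal saline with cosolvent. Plasma was obtained by centrifugation at 4 °C and 2000 rpm for 10 min, stored near −80 °C, and analysed by LC-MS/MS.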

[22] = Cmax in Sprague-Dawley rat at 1 mg/kg, iv by LC-MS/MS analysis; format: ADME, organism-based; set-up: route intravenous, dose 1 mg/kg; details: in vivo
Method in brief: as §4

[23] = Apparent volume of distribution during terminal phase in Sprague-Dawley rat at 1 mg/kg, iv by LC-MS/MS analysis; format: ADME, organism-based; details: in vivo
Method in brief: as §4

[24] = test system: Mus musculus; experiment: Antiinflammatory activity in ip dosed LPS-induced C57BL/6 mouse model assessed as reduction in IFNgamma production treated for 3 days measured 24 hrs post last dose by ELISA; format: functional, organism-based; details: time 4.0 day
Method in brief: as §1

[25] = test system: Mus musculus; experiment: Antiinflammatory activity in ip dosed LPS-induced C57BL/6 mouse model assessed as reduction in IL1beta production treated for 3 days measured 24 hrs post last dose by ELISA; format: functional, organism-based; details: time 4.0 day
Method in brief: as §1

[26] = test system: Mus musculus; experiment: Antiinflammatory activity in ip dosed LPS-induced C57BL/6 mouse model assessed as reduction in IL6 production treated for 3 days measured 24 hrs post last dose by ELISA; format: functional, organism-based; details: time 4.0 day
Method in brief: as §1

[27] = test system: Mus musculus; experiment: Antiinflammatory activity in ip dosed LPS-induced C57BL/6 mouse model assessed as reduction in TNFalpha production treated for 3 days measured 24 hrs post last dose by ELISA; format: functional, organism-based; details: time 4.0 day
Method in brief: as §1

Keap1/Nrf2, sequence (Q16236 whole entry): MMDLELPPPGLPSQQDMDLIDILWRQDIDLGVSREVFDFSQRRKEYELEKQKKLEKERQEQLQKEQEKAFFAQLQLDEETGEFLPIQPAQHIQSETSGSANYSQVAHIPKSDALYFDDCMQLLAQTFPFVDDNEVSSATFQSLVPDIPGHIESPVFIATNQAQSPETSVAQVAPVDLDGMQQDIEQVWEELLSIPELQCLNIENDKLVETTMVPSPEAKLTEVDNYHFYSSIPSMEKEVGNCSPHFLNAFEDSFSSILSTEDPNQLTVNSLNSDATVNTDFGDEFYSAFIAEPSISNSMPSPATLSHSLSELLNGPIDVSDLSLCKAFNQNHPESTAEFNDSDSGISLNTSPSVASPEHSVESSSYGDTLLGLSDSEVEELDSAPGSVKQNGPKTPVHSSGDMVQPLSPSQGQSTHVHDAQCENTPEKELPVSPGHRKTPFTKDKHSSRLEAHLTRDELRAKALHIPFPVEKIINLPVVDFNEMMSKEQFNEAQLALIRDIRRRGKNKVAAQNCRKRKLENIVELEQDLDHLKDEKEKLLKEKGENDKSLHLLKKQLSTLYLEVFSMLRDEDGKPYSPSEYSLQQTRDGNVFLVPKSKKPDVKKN
Keap1/Nrf2, sequence (Q14145 whole entry): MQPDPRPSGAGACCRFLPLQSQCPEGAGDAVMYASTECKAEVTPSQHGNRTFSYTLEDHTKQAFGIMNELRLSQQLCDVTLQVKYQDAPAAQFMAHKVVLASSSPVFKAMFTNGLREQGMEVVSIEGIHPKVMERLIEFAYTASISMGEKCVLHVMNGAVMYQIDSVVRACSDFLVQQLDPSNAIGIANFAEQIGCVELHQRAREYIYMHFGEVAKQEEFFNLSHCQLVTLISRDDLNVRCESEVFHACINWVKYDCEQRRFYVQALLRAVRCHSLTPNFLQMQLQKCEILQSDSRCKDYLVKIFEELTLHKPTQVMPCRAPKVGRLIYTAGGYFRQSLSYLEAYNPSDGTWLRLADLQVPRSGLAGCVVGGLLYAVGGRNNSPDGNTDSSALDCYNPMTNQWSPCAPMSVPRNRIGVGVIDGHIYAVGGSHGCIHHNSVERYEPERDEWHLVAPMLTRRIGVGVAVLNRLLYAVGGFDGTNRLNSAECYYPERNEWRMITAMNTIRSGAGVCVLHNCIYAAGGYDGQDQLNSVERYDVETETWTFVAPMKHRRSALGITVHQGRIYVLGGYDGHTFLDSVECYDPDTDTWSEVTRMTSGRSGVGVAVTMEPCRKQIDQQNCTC
Cytochrome P450 3A4, sequence (P08684 whole entry): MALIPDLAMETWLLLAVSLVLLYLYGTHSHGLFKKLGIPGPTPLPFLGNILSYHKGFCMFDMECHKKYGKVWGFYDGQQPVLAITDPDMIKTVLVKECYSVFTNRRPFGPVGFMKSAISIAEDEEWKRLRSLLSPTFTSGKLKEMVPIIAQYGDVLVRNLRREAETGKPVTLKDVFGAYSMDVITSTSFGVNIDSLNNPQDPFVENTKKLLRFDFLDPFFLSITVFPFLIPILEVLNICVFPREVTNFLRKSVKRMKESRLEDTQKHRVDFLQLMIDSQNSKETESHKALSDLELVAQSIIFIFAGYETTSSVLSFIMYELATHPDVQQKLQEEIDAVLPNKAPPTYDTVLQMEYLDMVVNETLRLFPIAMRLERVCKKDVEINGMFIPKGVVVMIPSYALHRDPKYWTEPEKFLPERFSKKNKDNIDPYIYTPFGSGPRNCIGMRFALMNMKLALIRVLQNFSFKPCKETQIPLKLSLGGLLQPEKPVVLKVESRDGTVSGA
Cytochrome P450 2C9, sequence (P11712 whole entry): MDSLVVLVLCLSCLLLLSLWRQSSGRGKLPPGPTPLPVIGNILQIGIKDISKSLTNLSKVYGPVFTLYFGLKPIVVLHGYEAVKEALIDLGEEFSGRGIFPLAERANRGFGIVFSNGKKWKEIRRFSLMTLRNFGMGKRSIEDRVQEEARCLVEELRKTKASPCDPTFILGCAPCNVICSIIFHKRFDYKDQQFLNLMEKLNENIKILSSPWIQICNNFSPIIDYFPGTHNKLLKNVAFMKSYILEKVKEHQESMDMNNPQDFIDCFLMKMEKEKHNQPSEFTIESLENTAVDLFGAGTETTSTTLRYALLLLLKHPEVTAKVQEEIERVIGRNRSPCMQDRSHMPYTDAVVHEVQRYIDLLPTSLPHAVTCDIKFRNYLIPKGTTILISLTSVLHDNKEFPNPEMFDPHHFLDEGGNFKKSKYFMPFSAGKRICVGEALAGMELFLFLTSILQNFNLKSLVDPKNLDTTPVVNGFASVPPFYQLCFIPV
Cytochrome P450 2D6, sequence (P10635 whole entry): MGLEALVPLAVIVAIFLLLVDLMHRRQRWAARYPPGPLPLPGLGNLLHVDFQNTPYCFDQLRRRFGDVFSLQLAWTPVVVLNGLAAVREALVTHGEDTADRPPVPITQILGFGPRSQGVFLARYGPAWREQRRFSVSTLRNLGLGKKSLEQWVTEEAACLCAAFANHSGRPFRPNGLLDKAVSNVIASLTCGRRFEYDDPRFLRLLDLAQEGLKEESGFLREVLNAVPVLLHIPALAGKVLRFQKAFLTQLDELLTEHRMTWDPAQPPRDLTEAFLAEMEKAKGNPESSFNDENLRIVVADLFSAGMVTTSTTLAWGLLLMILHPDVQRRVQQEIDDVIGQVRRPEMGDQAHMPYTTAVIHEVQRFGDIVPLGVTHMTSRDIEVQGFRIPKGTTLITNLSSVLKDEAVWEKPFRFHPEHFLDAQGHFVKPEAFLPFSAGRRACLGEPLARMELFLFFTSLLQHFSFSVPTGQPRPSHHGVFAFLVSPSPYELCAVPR
Cytochrome P450 2C19, sequence (P33261 whole entry): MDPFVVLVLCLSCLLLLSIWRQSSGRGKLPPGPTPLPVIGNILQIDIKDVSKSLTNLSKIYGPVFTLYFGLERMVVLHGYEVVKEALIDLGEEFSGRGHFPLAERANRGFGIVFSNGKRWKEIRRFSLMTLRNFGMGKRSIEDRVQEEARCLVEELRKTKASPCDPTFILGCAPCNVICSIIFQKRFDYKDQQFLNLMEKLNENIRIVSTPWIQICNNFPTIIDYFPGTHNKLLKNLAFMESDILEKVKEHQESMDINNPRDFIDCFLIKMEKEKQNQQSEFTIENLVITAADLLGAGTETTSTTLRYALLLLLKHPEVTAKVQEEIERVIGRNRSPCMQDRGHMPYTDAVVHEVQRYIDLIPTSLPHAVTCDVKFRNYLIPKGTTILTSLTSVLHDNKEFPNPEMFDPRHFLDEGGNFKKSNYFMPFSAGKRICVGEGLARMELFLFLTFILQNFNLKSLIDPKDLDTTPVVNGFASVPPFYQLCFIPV

Compound: C[C@@H]1C[C@H]2[C@@H]3CCC4=CC(=O)C=C[C@]4(C)[C@@]3(F)[C@@H](O)C[C@]2(C)[C@@]1(O)C(=O)CO
Activity [2]: Active
Activity [3]: Active
Activity [4]: Active
Activity [5]: Active

Compound: NC(=O)c1ccc(S(=O)(=O)N(CC(=O)O)c2ccc(OC(C(=O)O)c3ccccc3)c3ccccc23)cc1 (configuration not stated)
IC50 [1]: 2690 nM

Compound: CC(=O)Nc1ccc(C(Oc2ccc(N(CC(=O)O)S(=O)(=O)c3c(C)cc(C)cc3C)c3ccccc23)C(=O)O)cc1 (configuration not stated)
IC50 [1]: 980 nM

Compound: O=C(O)CN(c1ccc(OC(C(=O)O)c2ccccc2)c2ccccc12)S(=O)(=O)c1cccc2ccccc12 (configuration not stated)
IC50 [1]: 780 nM

Compound: O=C(O)CN(c1ccc(OC(C(=O)O)c2ccccc2)c2ccccc12)S(=O)(=O)c1ccc(OC(F)(F)F)cc1 (configuration not stated)
IC50 [1]: 5840 nM

Compound: O=C(O)CN(c1ccc(OC(C(=O)O)c2ccccc2)c2ccccc12)S(=O)(=O)c1ccc(Br)cc1 (configuration not stated)
IC50 [1]: 2970 nM

Compound: O=C(O)CN(c1ccc(OC(C(=O)O)c2ccccc2)c2ccccc12)S(=O)(=O)c1ccc(Cl)cc1 (configuration not stated)
IC50 [1]: 7640 nM

Compound: O=C(O)CN(c1ccc(OC(C(=O)O)c2ccccc2)c2ccccc12)S(=O)(=O)c1ccccc1 (configuration not stated)
IC50 [1]: 17800 nM

Compound: Cc1cc(C)c(S(=O)(=O)N(CC(=O)O)c2ccc(OC(C(=O)O)c3ccc(C(F)(F)F)cc3)c3ccccc23)c(C)c1 (configuration not stated)
IC50 [1]: 1190 nM

Compound: Cc1ccc(S(=O)(=O)N(CC(=O)O)c2ccc(OC(C(=O)O)c3ccccc3)c3ccccc23)cc1 (configuration not stated)
IC50 [1]: 2690 nM

Now from value to compound, other results behind:

IC50 [1]: 19000 nM
Compound: Cc1cc(C)c(S(=O)(=O)N(CC(=O)O)c2ccc(OC(C(=O)O)c3ccc(C(C)(C)C)cc3)c3ccccc23)c(C)c1 (configuration not stated)

IC50 [1]: 190 nM
Compound: Cc1cc(C)c(S(=O)(=O)N(CC(=O)O)c2ccc(OC(C(=O)O)c3ccc(Cl)cc3)c3ccccc23)c(C)c1 (configuration not stated)

IC50 [1]: 160 nM
Compound: Cc1cc(C)c(S(=O)(=O)N(CC(=O)O)c2ccc(OC(C(=O)O)c3ccc(O)cc3)c3ccccc23)c(C)c1 (configuration not stated)

IC50 [1]: 500 nM
Compound: Cc1cc(C)c(S(=O)(=O)N(CC(=O)O)c2ccc(OC(C(=O)O)c3ccc(OC(C)C)cc3)c3ccccc23)c(C)c1 (configuration not stated)

IC50 [1]: 150 nM
Compound: CCOc1ccc(C(Oc2ccc(N(CC(=O)O)S(=O)(=O)c3c(C)cc(C)cc3C)c3ccccc23)C(=O)O)cc1 (configuration not stated)

half-life at […] [11]: 10.5 h
CLint at […] [12]: 1.57 µL/min/mg
CLhep predicted at […] [13]: 2.69 mL/min/kg
IC50 [14]: > 10000 nM
IC50 [15]: > 10000 nM
IC50 [16]: > 10000 nM
IC50 [17]: > 10000 nM
IC50 [18]: > 10000 nM
AUC(0-t) [19]: 2550 ng·h/mL
AUC [20]: 2649 ng·h/mL
t1/2 [21]: 1.72 h
Cmax [22]: 15100 ng/mL
Vz/F [23]: 0.953 L/kg
Compound: COc1ccc(C(Oc2ccc(N(CC(=O)O)S(=O)(=O)c3c(C)cc(C)cc3C)c3ccccc23)C(=O)O)cc1 (configuration not stated)
inhibition [6]: Dose-dependent effect
Activity [7]: Active
Activity [8]: Active
Activity [9]: Active
Activity [10]: Dose-dependent effect
Activity [24]: Dose-dependent effect
Activity [25]: Dose-dependent effect
Activity [26]: Dose-dependent effect
Activity [27]: Dose-dependent effect

IC50 [1]: 430 nM
Compound: Cc1cc(C)c(S(=O)(=O)N(CC(=O)O)c2ccc(OC(C(=O)O)c3ccc(Br)cc3)c3ccccc23)c(C)c1 (configuration not stated)

IC50 [1]: 170 nM
Compound: Cc1cc(C)c(S(=O)(=O)N(CC(=O)O)c2ccc(OC(C(=O)O)c3ccc(F)cc3)c3ccccc23)c(C)c1 (configuration not stated)
